CR mimetic SO = reduction of superoxide in aged yeast, primary screen, HTS; S. cerevisiae aged cells, superoxide DHE fluorescence; stronger effect = lower value; superoxide response (% of plate mean), % at 10 µM; 330,000 tested, 0.18% active; AID 2690, 2010;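 active means superoxide response under a set limit, about three screen SD below normal, cut at about 65% in these data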;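 further: yeast aged for seven days with compound at 30 °C before DHE staining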
PvdQ inh = P. aeruginosa PvdQ acylase inhibitors, primary screen, biochemical, fluorescence, plate reader and imaging, single point; PvdQ acylase [Pseudomonas aeruginosa LESB58]; purified PvdQ acylase; inhibition, % at 10 µM; 340,000 tested, 0.063% active; in the data active means inhibition above about 30%, passing the limit was not always enough
IMP-1 inh = IMP-1 metallo-beta-lactamase inhibitors, primary screen, biochemical, epi-absorbance readout, Pseudomonas aeruginosa enzyme. metallo-beta-lactamase IMP-1 (Pseudomonas aeruginosa). purified IMP-1, nitrocefin hydrolysis, epi-absorbance fluorescence. inhibition, % at 5.6 µM. 290,000 tested, 0.45% active. AID 1556, 2009;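 active means inhibition above the mean plus 3 SD of all compounds in the same screening run, cut at about 4.5% in these data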
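System: Purified IMP-1 | Read-out basis: Percent enzyme inhibition | Controls: IMP-1 with DMSO as 0%, enzyme-free DMSO as 100% | Replicates: One well per compound | Doses: 5.6 µM nominal single concentration | Detection: Epi-absorbance fluorescence, 480 nm excitation, 530 nm emission | Incubation: 25 °C, 15 min preincubation, 25 min reaction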
VIM-2 inh = VIM-2 metallo-beta-lactamase inhibitors, primary screen, biochemical, epi-absorbance readout, Pseudomonas aeruginosa enzyme; purified VIM-2, nitrocefin hydrolysis, epi-absorbance fluorescence; inhibition, % at 5.6 µM; 290,000 tested, 0.89% active;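 active means inhibition above the mean of all tested compounds plus 3 SD, cutoff set per screening run, cut at about 7.5% in these data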;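 further: red hydrolysis product quenches plate fluorescence so inhibitors raise well fluorescence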
PHOSPHO1 block = PubChem AID 1565; Phosphoethanolamine/phosphocholine phosphatase (Homo sapiens), Q8TCT1; recombinant PHOSPHO1, absorbance phosphatase assay; inhibition, % at 13.3 µM; 290,000 tested, 1.1% active; in the data active means inhibition above about 60%
Target sequence (Q8TCT1 whole entry, looked up): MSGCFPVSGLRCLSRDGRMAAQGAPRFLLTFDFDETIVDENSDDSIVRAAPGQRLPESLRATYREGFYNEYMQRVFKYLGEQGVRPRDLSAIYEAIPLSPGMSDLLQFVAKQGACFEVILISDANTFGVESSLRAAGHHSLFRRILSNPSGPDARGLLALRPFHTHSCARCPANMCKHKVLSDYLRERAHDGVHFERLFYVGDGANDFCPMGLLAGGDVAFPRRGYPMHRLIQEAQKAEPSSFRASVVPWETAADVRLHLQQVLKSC
VIM-2 inh confirm = P. aeruginosa VIM-2 enzyme inhibition – biochemical, epi-absorbance, HTS, confirmation. shares compounds with IMP-1 inh. purified VIM-2 enzyme, nitrocefin absorbance. inhibition, % at 5.6 µM. 200 tested, 73% active; in the data active means inhibition above about 8%
TEM-1 counter = Serine beta-lactamase TEM-1 inhibition, biochemical epi-absorbance counter-screen for IMP-1/VIM-2 inhibitor program; shares compounds with IMP-1 inh; TEM-1 beta-lactamase, nitrocefin absorbance inhibition; inhibition, % at 5.6 µM; 200 tested, 50% active; in the data active means inhibition above about 0.66%
Target sequence (P62593 whole entry, looked up): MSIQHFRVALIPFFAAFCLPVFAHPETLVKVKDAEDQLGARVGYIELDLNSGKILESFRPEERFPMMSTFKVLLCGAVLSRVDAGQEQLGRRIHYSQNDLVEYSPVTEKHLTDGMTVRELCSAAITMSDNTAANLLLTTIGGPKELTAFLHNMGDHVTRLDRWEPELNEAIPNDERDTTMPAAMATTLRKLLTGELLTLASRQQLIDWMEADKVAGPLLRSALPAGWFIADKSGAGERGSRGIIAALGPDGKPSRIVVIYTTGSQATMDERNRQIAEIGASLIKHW
IMP-1 confirm = IMP-1 metallo-beta-lactamase inhibitors, confirmation, biochemical, epi-absorbance, hits shared with VIM-2 screen. shares compounds with IMP-1 inh. purified IMP-1 enzyme, absorbance substrate hydrolysis. inhibition, % at 5.6 µM. 200 tested, 60% active. AID 2189, 2009; in the data active means inhibition above about 4.9%
Large screens that a line does not name were inactive (follow-up assays come after a bar, where shown). Hits are enriched below; roughly 2.2% of the tested compounds scored in any of these assays.

COc1ccc(Cl)cc1Nc1nnc(-c2ccncc2)s1	IMP-1 inh 18.8, VIM-2 inh 8.7 | VIM-2 inh confirm inactive | TEM-1 counter inactive | IMP-1 confirm 12.2
N#Cc1nc(COc2ccccc2F)oc1NCCCn1ccnc1	IMP-1 inh 38.7, VIM-2 inh 10.1 | VIM-2 inh confirm inactive | TEM-1 counter inactive | IMP-1 confirm inactive
CN(C)/C=C1\C=C2C(=O)c3ccccc3N2C1=O	IMP-1 inh 20.9, VIM-2 inh 19.9 | VIM-2 inh confirm 134.0 | TEM-1 counter active | IMP-1 confirm 118.7
CC(c1ccccc1)n1c(-c2ccccc2F)n[nH]c1=S (configuration not stated)	IMP-1 inh 6.4, VIM-2 inh 9.1 | VIM-2 inh confirm 10.6 | TEM-1 counter inactive | IMP-1 confirm inactive
Cc1cccn2c(=O)c3cc(C(=O)NCCCn4ccnc4)n(C)c3nc12	IMP-1 inh 23.3, VIM-2 inh 10.3 | VIM-2 inh confirm 31.8 | TEM-1 counter inactive | IMP-1 confirm inactive
COc1ccccc1-c1csc(-n2ncc(C#N)c2N)n1	IMP-1 inh 22.1, VIM-2 inh 17.3 | VIM-2 inh confirm 10.1 | TEM-1 counter inactive | IMP-1 confirm 12.0
Cc1noc(C)c1C(=O)N1CCN(c2ccc(OCc3ccccc3)cc2)CC1	none
COc1ccc(Cl)cc1C(=O)Nc1cccc(-c2ccc3nncn3n2)c1	IMP-1 inh 22.8, VIM-2 inh 26.1 | VIM-2 inh confirm 33.7 | TEM-1 counter 3.0 | IMP-1 confirm 10.7
Cc1ccc(S(=O)(=O)N(C)C)cc1NC(=O)c1cc(S(=O)(=O)N2CCCCC2)ccc1N1CCOCC1	none (no result: CR mimetic SO, IMP-1 inh, VIM-2 inh, PHOSPHO1 block)
CCOc1cc2c(cc1/C=C/c1noc(C)c1[N+](=O)[O-])OC(C)C2 (configuration not stated)	IMP-1 inh 13.0, VIM-2 inh 16.9 | VIM-2 inh confirm 20.4 | TEM-1 counter 30.3 | IMP-1 confirm 18.1
CCOC(=O)/C(=C\C=C1/Sc2ccccc2N1CC)C(C)=O	IMP-1 inh 7.8, VIM-2 inh 8.5 | VIM-2 inh confirm inactive | TEM-1 counter 0.7 | IMP-1 confirm inactive
Nc1nc(Nc2ccccc2)nc(NC2CCCCC2)c1[N+](=O)[O-]	none
CN(C)Cc1cc(C(C)(C)c2ccccc2)ccc1O	none (no result: CR mimetic SO, IMP-1 inh, VIM-2 inh, PHOSPHO1 block)
CC1(C)CC(NCCN2CCN(C3=CC(=C(C#N)C#N)CC(C)(C)C3)CC2)=CC(=C(C#N)C#N)C1	none
CCOC(=O)c1c2c3c(cccc3n(C)c1=O)C(=O)c1ccccc1-2	IMP-1 inh 21.0, VIM-2 inh 14.7 | VIM-2 inh confirm 19.6 | TEM-1 counter 1.4 | IMP-1 confirm 7.9
COc1cnc(-c2ccccn2)nc1N(C)C	none
Cc1ccc2c(c1)c(/C=C/c1cc[n+](C)cc1)c(C)n2C	IMP-1 inh 8.4, VIM-2 inh 25.7 | VIM-2 inh confirm 30.8 | TEM-1 counter inactive | IMP-1 confirm inactive
Cc1cccc2c(-c3ccccc3)cc(=O)[nH]c12	none
O=C(c1ccccc1)c1c2c(cc3sc4ccccc4[n+]13)-c1cccc3cccc-2c13	IMP-1 inh 10.3, VIM-2 inh 16.4 | VIM-2 inh confirm 10.7 | TEM-1 counter inactive | IMP-1 confirm inactive
O=C1OC(c2ccccc2)=N/C1=C\C=C\c1ccco1	none
CCC(c1c(C)n(C)n(-c2ccccc2)c1=O)c1c(C)n(C)n(-c2ccccc2)c1=O	IMP-1 inh 39.2, VIM-2 inh 36.3 | VIM-2 inh confirm inactive | TEM-1 counter inactive | IMP-1 confirm inactive
CN1CCN(C2=CC3=CC(=C(C#N)C#N)CCC3CC2)CC1 (configuration not stated)	IMP-1 inh 66.6, VIM-2 inh 57.5 (no result: CR mimetic SO) | VIM-2 inh confirm 61.6 | TEM-1 counter 66.3 | IMP-1 confirm 63.3
N#CC(C#N)=C1C=C2C=C(N3CCOCC3)CCC2CC1 (configuration not stated)	IMP-1 inh 17.4, VIM-2 inh 19.6 (no result: CR mimetic SO) | VIM-2 inh confirm 64.4 | TEM-1 counter 75.9 | IMP-1 confirm 59.6
CCn1c(=S)sc2c(=O)n(CC(=O)Nc3ccccc3C(F)(F)F)c(C)nc21	IMP-1 inh 41.1, VIM-2 inh 21.5 | VIM-2 inh confirm 18.8 | TEM-1 counter inactive | IMP-1 confirm 23.6
CCCc1cc(-n2ccnc2)n2c(nc3ccccc32)c1C#N	none
CCC(C)Nc1nc(Cl)nc(N(C#N)CN2C(=O)c3ccccc3S2(=O)=O)n1 (configuration not stated)	IMP-1 inh 17.7, VIM-2 inh 12.8 | VIM-2 inh confirm inactive | TEM-1 counter inactive | IMP-1 confirm inactive
CC(C)(C)N(Cc1ccccc1)C(=O)COC(=O)CSc1ccc([N+](=O)[O-])cc1	none (no result: IMP-1 inh, VIM-2 inh, PHOSPHO1 block)
O=c1[nH]c2ccccc2cc1CN(CC1CCCO1)S(=O)(=O)c1ccc(Cl)cc1 (configuration not stated)	none
CCc1ccc(NC(=O)C(=O)c2ccccc2NC(C)=O)cc1	none (no result: IMP-1 inh, VIM-2 inh, PHOSPHO1 block)
Cc1cc([N+](=O)[O-])nn1Cc1ccc(C(=O)N/N=C/c2ccc(F)cc2)cc1	none
O=C(Nc1cccc(S(=O)(=O)NC2=NCCCCC2)c1)c1ccc(Cl)cc1	none (no result: CR mimetic SO, IMP-1 inh, VIM-2 inh, PHOSPHO1 block)
O=C(O)c1c(C(=O)O)c(-c2ccc(Cl)c(Cl)c2)n2c1CSC2	IMP-1 inh 4.9, VIM-2 inh 57.0 (no result: PHOSPHO1 block) | VIM-2 inh confirm 55.1 | TEM-1 counter inactive | IMP-1 confirm inactive
O=C1c2ccccc2-c2onc3ccc(NCCCn4ccnc4)c1c23	IMP-1 inh 4.6, VIM-2 inh 55.0 (no result: PvdQ inh) | VIM-2 inh confirm 88.8 | TEM-1 counter 69.2 | IMP-1 confirm 55.9
Cc1c(-c2cc[n+]([O-])cc2)oc2ccc(Br)cc2c1=O	none (no result: PvdQ inh)
Cc1ccc(N=Cc2sc(O)c3ccccc23)cc1	IMP-1 inh 23.7, VIM-2 inh 8.4 | VIM-2 inh confirm 14.1 | TEM-1 counter inactive | IMP-1 confirm inactive
COCCn1c(=N)c(C(=O)NCCc2ccccc2)cc2c(=O)n3cccc(C)c3nc21	none (no result: PHOSPHO1 block)
CN1/C(=C\C=C2/SC(=S)N(CC(=O)O)C2=O)C(C)(C)c2ccccc21	IMP-1 inh 16.5, VIM-2 inh 11.4 | VIM-2 inh confirm 23.2 | TEM-1 counter 20.8 | IMP-1 confirm 20.9
CNc1ccc2c3c(cccc13)C(=O)N(C)C2=O	IMP-1 inh 44.2, VIM-2 inh 49.9 | VIM-2 inh confirm 75.8 | TEM-1 counter 87.0 | IMP-1 confirm 59.3

Bioassay records: PubChem, several laboratories
